From ChEMBL document CHEMBL2390925, “Further studies on 2-arylacetamide pyridazin-3(2H)-ones: design, synthesis and evaluation of 4,6-disubstituted analogs as formyl peptide receptors (FPRs) agonists” (Eur J Med Chem, 2013)

How the values were obtained:
[1] = target: T1, N-formyl peptide receptor 3 (Homo sapiens, UniProt P25089); test: Agonist activity at FPR3 (unknown origin) transfected in human HL60 cells assessed as induction of Ca2+ mobilization; assay type: cell-based, HL-60
T1 sequence (P25089 whole entry): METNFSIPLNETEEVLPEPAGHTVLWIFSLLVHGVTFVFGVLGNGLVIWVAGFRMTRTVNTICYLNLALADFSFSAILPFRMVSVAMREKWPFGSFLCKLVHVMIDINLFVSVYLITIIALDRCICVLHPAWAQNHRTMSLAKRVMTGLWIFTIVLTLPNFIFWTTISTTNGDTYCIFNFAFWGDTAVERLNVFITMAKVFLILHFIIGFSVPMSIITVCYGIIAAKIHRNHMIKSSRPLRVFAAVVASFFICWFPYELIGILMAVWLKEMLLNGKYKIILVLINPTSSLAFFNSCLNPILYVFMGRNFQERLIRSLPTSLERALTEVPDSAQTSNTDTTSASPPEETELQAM

[2] = target: T2, N-formyl peptide receptor 2 (Homo sapiens, UniProt P25090); test: Agonist activity at FPR2 (unknown origin) transfected in human HL60 cells assessed as induction of Ca2+ mobilization; assay type: functional, cell-based, HL-60
T2 sequence (P25090 whole entry): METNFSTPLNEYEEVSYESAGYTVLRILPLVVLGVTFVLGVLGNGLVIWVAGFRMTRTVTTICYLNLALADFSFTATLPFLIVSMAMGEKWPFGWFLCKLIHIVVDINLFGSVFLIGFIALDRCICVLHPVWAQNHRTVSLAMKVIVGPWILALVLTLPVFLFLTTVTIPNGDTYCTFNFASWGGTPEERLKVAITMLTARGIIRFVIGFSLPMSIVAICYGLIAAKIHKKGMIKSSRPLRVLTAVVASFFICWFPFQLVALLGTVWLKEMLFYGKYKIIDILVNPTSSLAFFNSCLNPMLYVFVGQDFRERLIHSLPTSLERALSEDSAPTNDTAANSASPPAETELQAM

fMet-Leu-Phe receptor = target: T3, fMet-Leu-Phe receptor (Homo sapiens, UniProt P21462); test: Agonist activity at FPR1 (unknown origin) transfected in human HL60 cells assessed as induction of Ca2+ mobilization; assay type: functional, cell-based, HL-60
T3 sequence (P21462 whole entry): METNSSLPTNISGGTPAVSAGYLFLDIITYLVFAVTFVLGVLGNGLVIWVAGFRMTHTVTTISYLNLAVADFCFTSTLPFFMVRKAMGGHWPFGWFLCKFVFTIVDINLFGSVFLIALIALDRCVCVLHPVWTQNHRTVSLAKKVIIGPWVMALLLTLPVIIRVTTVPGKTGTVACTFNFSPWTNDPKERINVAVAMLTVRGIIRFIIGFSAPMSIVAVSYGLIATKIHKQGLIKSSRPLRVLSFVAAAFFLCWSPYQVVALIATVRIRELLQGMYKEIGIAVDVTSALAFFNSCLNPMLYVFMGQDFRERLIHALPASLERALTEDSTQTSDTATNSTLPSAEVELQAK

[3] = target: T4, fMet-Leu-Phe receptor (Homo sapiens) (UniProt P21462); test: Agonist activity at FPR1 (unknown origin) transfected in human HL60 cells assessed as induction of Ca2+ mobilization relative to fMLF; assay type: functional, cell-based; settings: HL-60
T4 sequence (whole entry): T3 sequence (P21462 whole entry)
How it was run: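 Same Fluo-4 Ca2+ flux in transfected HL-60 cells. The peak fluorescence change over baseline was normalized to 5 nM fMLF for FPR1 cells and to 5 nM WKYMVm for FPR2 and FPR3 cells, each taken as 100%. Efficacy was read from 5–6 point dose-response curves.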

HL-60 [4] = test: Cytotoxicity against human wild type HL60 cells at 5 to 20 uM after 60 mins by CellTitre-Glo luminescent assay; assay type: cell-based; settings: hl-60, 1 h
How it was run: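 Wild-type HL-60 cells at 3×10^4 cells/well were exposed to 5, 10 or 20 µM compound for 60 min at 37 °C in 5% CO2. Samples were equilibrated to room temperature for 30 min before the CellTiter-Glo luminescence read. Triplicate samples; the experiment was representative of two.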

HL-60 [5] = test: Effect on Ca2+ mobilization in human wild type HL60 cells; assay type: functional, cell-based
How it was run: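 Wild-type, non-transfected HL-60 cells, grown without G418, were run in the same Fluo-4 Ca2+ flux assay. Fluorescence was monitored every 5 s for 240 s at room temperature.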

Structure (SMILES) | EC50 [1] [µM] | EC50 [2] [µM] | EC50 (fMet-Leu-Phe receptor) [µM] | Efficacy [3] [%] | Activity (HL-60 [4]) | EC50 (HL-60 [5]) [µM]
Cc1cc(Cc2cccc3ccccc23)c(=O)n(CC(=O)Nc2ccc(Br)cc2)n1 | > 50 | > 50 | 13.8 | 20 | Non-toxic | > 50
Cc1cc(Cc2ccc(C(F)(F)F)cc2)c(=O)n(CC(=O)Nc2ccc(Br)cc2)n1 | > 50 | > 50 | > 50 | – | Non-toxic | > 50
Cc1ccc(=O)n(CC(=O)Nc2ccc(I)cc2)n1 | > 50 | > 50 | > 50 | – | Non-toxic | > 50
COc1ccc(Cc2cc(-c3cccs3)nn(CC(=O)Nc3ccc(Br)cc3)c2=O)cc1 | > 50 | > 50 | > 50 | – | Non-toxic | > 50
COc1cccc(Cc2cc(-c3ccccc3)nn(CC(=O)Nc3ccc(F)cc3)c2=O)c1 | > 50 | > 50 | > 50 | – | Non-toxic | > 50
COc1cccc(Cc2cc(-c3ccc(Cl)cc3)nn(CC(=O)Nc3ccc4c(c3)OCO4)c2=O)c1 | > 50 | > 50 | > 50 | – | Non-toxic | > 50
COc1ccc(Cc2cc(-c3ccc(C)cc3)nn(CC(=O)Nc3ccc(Br)cc3)c2=O)cc1 | > 50 | > 50 | > 50 | – | Non-toxic | > 50
CC1=NN(CC(=O)Nc2ccc(I)cc2)C(=O)CC1 | > 50 | > 50 | > 50 | – | Non-toxic | > 50
COc1ccc(Cc2cc(-c3ccc(Cl)cc3)nn(CC(=O)Nc3ccc(Br)cc3)c2=O)cc1 | > 50 | > 50 | > 50 | – | Non-toxic | > 50
COc1ccc(-c2cc(Cc3cccc(OC)c3)c(=O)n(CC(=O)Nc3ccc4c(c3)OCO4)n2)cc1 | > 50 | > 50 | > 50 | – | Non-toxic | > 50
Cc1cc(Cc2ccc(C#N)cc2)c(=O)n(CC(=O)Nc2ccc(Br)cc2)n1 | > 50 | > 50 | > 50 | – | Non-toxic | > 50
COc1cccc(Cc2cc(-c3ccc(Cl)cc3)nn(CC(=O)Nc3ccc(F)cc3)c2=O)c1 | > 50 | > 50 | > 50 | – | Non-toxic | > 50
COc1cccc(Cc2cc(-c3ccc(C)cc3)nn(CC(=O)Nc3ccc4c(c3)OCO4)c2=O)c1 | > 50 | > 50 | > 50 | – | Non-toxic | > 50
COc1ccc(Cc2cc(-c3ccc(F)cc3)nn(CC(=O)Nc3ccc(Br)cc3)c2=O)cc1 | > 50 | > 50 | > 50 | – | Non-toxic | > 50
COc1cccc(Cc2cc(-c3ccc(F)cc3)nn(CC(=O)Nc3ccc4c(c3)OCO4)c2=O)c1 | > 50 | > 50 | > 50 | – | Non-toxic | > 50
COc1ccc(-c2cc(Cc3cccc(OC)c3)c(=O)n(CC(=O)Nc3ccc(F)cc3)n2)cc1 | > 50 | > 50 | > 50 | – | Non-toxic | > 50
COc1cccc(Cc2cc(-c3cccs3)nn(CC(=O)Nc3ccc4c(c3)OCO4)c2=O)c1 | > 50 | > 50 | > 50 | – | Non-toxic | > 50
COc1cccc(Cc2cc(-c3ccc(C)cc3)nn(CC(=O)Nc3ccc(F)cc3)c2=O)c1 | > 50 | > 50 | > 50 | – | Non-toxic | > 50
Cc1cc(Cc2cccc(Br)c2)c(=O)n(CC(=O)Nc2ccc(Br)cc2)n1 | > 50 | > 50 | > 50 | – | Non-toxic | > 50
COc1cccc(Cc2cc(-c3ccccc3)nn(CC(=O)Nc3ccc4c(c3)OCO4)c2=O)c1 | > 50 | > 50 | > 50 | – | Non-toxic | > 50
COc1cccc(Cc2cc(-c3cccs3)nn(CC(=O)Nc3ccc(F)cc3)c2=O)c1 | > 50 | > 50 | > 50 | – | Non-toxic | > 50
COc1cc(Cc2cc(C)nn(CC(=O)Nc3ccc(Br)cc3)c2=O)cc(OC)c1 | > 50 | > 50 | > 50 | – | Non-toxic | > 50
Cc1cc(NC(=O)c2ccc(Br)cc2)c(=O)n(CC(=O)Nc2ccc(Br)cc2)n1 | > 50 | > 50 | > 50 | – | Non-toxic | > 50
COc1ccc(Cc2cc(Cc3ccccc3)nn(CC(=O)Nc3ccc(Br)cc3)c2=O)cc1 | > 50 | > 50 | > 50 | – | Non-toxic | > 50
COc1ccc(Cc2cc(-c3ccc(OC)cc3)nn(CC(=O)Nc3ccc(Br)cc3)c2=O)cc1 | > 50 | > 50 | > 50 | – | Non-toxic | > 50
COc1cccc(Cc2cc(-c3ccc(F)cc3)nn(CC(=O)Nc3ccc(F)cc3)c2=O)c1 | > 50 | > 50 | > 50 | – | Non-toxic | > 50
Cc1cc(Cc2ccccc2)c(=O)n(CC(=O)Nc2ccc(F)cc2)n1 | > 50 | > 50 | > 50 | – | Non-toxic | > 50
